Data published in PubChem BioAssay AID463111 (Johns Hopkins Ion Channel Center, 2010).
In all, about 310,000 compounds went through this assay and about 2,800 (0.9%) were called active.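 How the source made its calls: active means B-score of the integrated calcium signal more than 4 SD below the library mean, with starting fluorescence not abnormally high; inactive means the rest.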 Only a selection was taken, and actives are over-represented in it overall.

Assay: enhancers of RGS4 function in calcium signaling – cell-based, HEK293 M3R inducible RGS4, calcium flux, primary screen (AID 463111);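 on B-score: negative B-score means reduced calcium response which marks RGS4 activation or potentiation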
Conditions: HEK293 M3R/inducible RGS4, carbachol calcium flux Fluo4, at 10 µM; active compounds read low
How it was run: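 test system = HEK293 cells with stable M3R and inducible RGS4 | schedule = recording 10 s baseline at 1 Hz, 100 s post-agonist | technique = Fluo4-AM (2 µM) calcium-flux fluorescence, kinetic read | measure = Agonist-evoked peak-minus-minimum fluorescence over baseline, integrated ratio, B score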

B-score, active:
C#CC(CCN1CCCCC1)(OC)c1ccccc1 (stereo unspecified) -8.27
O=[N+]([O-])c1cc([N+](=O)[O-])c(Oc2cc(F)cc(F)c2F)cc1NN1CCCCC1 -7.39
Cc1cccc(C(=O)Nc2ccc(C(=O)/C=C/c3cccs3)cc2)c1 -10.5
Cc1ccnc(SCCn2c(N(C)Cc3ccccc3)nc3c2c(=O)n(C)c(=O)n3C)n1 -7.93
Cn1nnnc1SCC(=O)Nc1nc2ccccc2s1 -7.23
CN(Cc1ccccc1F)C(=O)C(Cc1ccccc1)NC(=O)c1ccccc1 (stereo unspecified) -7.13
Cc1cc2oc(=O)cc(CN(C)Cc3ccc(OC(F)F)cc3)c2cc1Cl -7.56
CN1C=CC=C/C1=C1\SC(=S)N(Cc2ccccc2)C1=O -9.24
N=c1c2c3c(sc2nc2n1CCCCC2)CCCC3 -8.12
CCCCCC(O)(CCN1CCCCC1)c1ccccc1 (stereo unspecified) -9.9
COC(=O)c1cc2occc2n1Cc1nc(-c2ccccc2C)oc1C -7.3
Cc1cc(C)c2nc3nc(C)cc(C)c3c(N)c2c1 -7.22
CC(C)N(Cc1ccccc1)C(=O)COC(=O)c1ccccc1SCC(=O)N1CCCC1 -8.67
Cc1cccc2sc(N(CCCN(C)C)C(=O)CCS(=O)(=O)c3ccccc3)nc12 -8.92
CCC1CCCCN1CCCNC(=O)c1cc2c(Cl)nc3ccccc3c2s1 (stereo unspecified) -8.65

B-score, inactive:
O=C(NCCCO)c1cc2c([nH]c3ccccc32)c(-c2ccc(F)cc2)n1
COCCn1c(SCC(=O)Nc2nc(C)cs2)nnc1C(C)C
COc1cccc(NC(=O)Cn2cnc3sc(C)c(S(=O)(=O)N4CCN(C)CC4)c3c2=O)c1
CCC1=Nc2cc(C(=O)NCCN3CCCC3)ccc2Sc2ccc(C)cc21
CCCCN1C(=O)/C(=C2/Sc3ccc(Cl)cc3N2CC)SC1=S
O=C(O)c1cccc2c1C(=O)N(C1CCCC1)C2
Cc1ccc(NS(=O)(=O)c2c(C)[nH]c(C)c2C(=O)N2CCCCC2)c(C)c1
COc1cccc(C(=O)OCc2cc(=O)oc3c(C)c(C)ccc23)c1OC
Cc1nc(N2CCN(c3ccccn3)CC2)c2c(C)c(C(=O)Nc3ccc(F)c(Cl)c3)sc2n1
CCCn1c(SCC(=O)c2ccc3c(c2)OCCO3)nnc1C(C)C
O=C(NCc1ccncc1)C(=O)NCC1OCCN1S(=O)(=O)c1ccc(Br)cc1 (stereo unspecified)
COc1ccc(C(=O)Nc2ccc(C(=O)NCC3CCCO3)cc2)c(OC)c1OC (stereo unspecified)
CN(C)CCOCCOc1ccc(Cl)c2ccccc12
COc1ccc(NC(=O)CN(C)C(=O)c2cc(-c3ccc(C)o3)nc3ccccc23)cc1
O=C(NNC(=S)NCc1ccco1)C(c1ccccc1)c1ccccc1
COc1ccc(NC(=O)c2cc3nc(-c4ccccc4)cc(C)n3n2)cc1OC
CC(NC(=O)c1ccccc1SCC(=O)N1CCCC1)c1ccccc1 (stereo unspecified)
O=C1NCC(=O)N(Cc2ccccc2)/C1=C/c1ccccc1
O=C(NC(=O)c1cc(OCC(F)(F)F)ccc1OCC(F)(F)F)Nc1ccccc1
Cc1[nH]n(-c2cccc(Cl)c2)c(=O)c1/C=N/n1c(C)nc2ccccc2c1=O
CCOc1cccc(NC(=O)Cn2nc(-c3ccc4c(c3)OCCO4)ccc2=O)c1
Cc1cc(/C=C2/C(=N)N3C(=NC2=O)SN=C3S(C)(=O)=O)c(C)n1-c1ccccc1
CS(=O)(=O)Nc1ccc(C(=O)N2CCCC2)cc1
Cc1cc(C)n(Cc2cnc(N3CCOCC3)s2)n1
Cc1cc(NC(=O)COC(=O)c2ccc(F)c(S(=O)(=O)N3CCOCC3)c2)no1
Cc1ccc(OCC(=O)NC(C)c2ccccc2)cc1C (stereo unspecified)
CC1=CCC2C(=O)N(c3cccc(C(=O)NC(C)c4ccccc4)c3)C(=O)C2C1 (stereo unspecified)
CC1(C)Cc2c(sc3nc4n(c(=N)c23)CCCCC4)CO1
CCOC(=O)c1c(NC(=O)CSc2cn(CC)c3ccccc23)sc2c1CCC2
O=C(N/N=C/c1ccsc1)c1cc(O)cc(O)c1
CS(=O)(=O)Nc1ccc(C2=NN(S(C)(=O)=O)C(c3cccs3)C2)cc1 (stereo unspecified)
O=C(N/N=C/c1ccc(O)c(O)c1)C1c2ccccc2Oc2ccccc21
Cc1ccccc1-c1nc(CS(=O)(=O)CC(=O)NC(C)c2ccccc2)c(C)o1 (stereo unspecified)
COc1ccc(CN2CC[C@H]3C=CC[C@@H](C(=O)N4CCOCC4)[C@H]3C2=O)cc1OC
COC(=O)c1cccc(C(=O)N2CCC(CCC(=O)NCc3ccc(F)cc3)CC2)c1
Cc1ccc(C)c(NC(=O)NNC(=O)c2ccc3ccccc3c2O)c1
CC(C)(C)c1ccc(C(=O)N2CCN(CCNC(=O)C(=O)Nc3ccc(F)cc3)CC2)cc1
O=[N+]([O-])c1ccccc1OCCCCN1CCCCC1
COc1cccc(NC(=S)C(C#N)=C2N(C)c3ccccc3N2C)c1
O=C(Nc1cccc(Cl)c1)c1cc([N+](=O)[O-])ccc1N1CCN(CCO)CC1
Cc1nn(CC(=O)Nc2ccc(C#N)cc2)c(C)c1[N+](=O)[O-]
Cc1ccc(OCCOc2cccc(/C=N/NC(N)=O)c2)cc1
CCn1nc(C)c(CNC(=O)C2CCC(=O)N(Cc3cccc(F)c3)C2)c1C (stereo unspecified)
Cc1ccc(NC(=O)c2sccc2C)cc1[N+](=O)[O-]
COc1ccc(/C=C2/SC(=O)N(CCCCCC(=O)Nc3ccccc3C(=O)O)C2=S)cc1
CN(C(=O)CN1C(=O)CCSc2ccc(S(=O)(=O)N3CCCC3)cc21)c1ccccc1
Cc1onc(-c2c(F)cccc2Cl)c1C(=O)N(C)CC(=O)Nc1cccc(F)c1
C=CCn1c(SCc2ccc(Cl)c(Cl)c2)nnc1C(CO)NC(=O)c1ccc(OC)cc1 (stereo unspecified)
COc1ccccc1NC(=O)N1CCCC1C(=O)NCc1cccs1 (stereo unspecified)
O=C(c1ccccc1F)N1CCN(S(=O)(=O)c2ccc(Br)cc2)CC1
COc1ccc(Nc2nc(-c3cccnc3)nc3ccccc23)cn1
